Usually IC50 stands for the concentration needed to halve the response being measured. A low value points to inhibition by little substance.

Among the data in ChEMBL document CHEMBL1155796, “Lupane-type triterpenoids from Microtropis fokienensis and Perrottetia arisanensis and the apoptotic effect of 28-hydroxy-3-oxo-lup-20(29)-en-30-al” (J Nat Prod, 2008) are IC50 and Activity values, retold here.

In one assay the test system is MDA-MB-231. The assay can be described thus: Cytotoxicity against human MDA-MB-231 cells by MTT assay. The assay is classed as functional, cell-based. The essentials:
(§1)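 Freshly trypsinized cells were seeded at 5000-10 000 per well, and compounds were added from DMSO stocks and left for 3 days. Attached cells were then given MTT ([…], 1 h) and dissolved in DMSO, with absorbance read at 550 nm.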
Background: Tetrazolium dyes change colour on reduction, which living cells bring about.

A further assay concerns MCF7. The experiment in a line: Cytotoxicity against human MCF7 cells by MTT assay. It is filed as functional, cell-based. The method, boiled down: as §1
Another assay relates to HepG2. The assay can be described thus: Cytotoxicity against human HepG2 cells by MTT assay. It is filed as functional, cell-based. The method, boiled down: as §1
Assay [1] can be described thus: Cytotoxicity against human Hep3B cells by MTT assay. The assay is classed as functional, cell-based, Hep 3B2. The method, boiled down: as §1
The subject of assay [2] is HL-60. The experiment in a line: Cytotoxicity against human HL60 cells by MTT assay. The assay is classed as functional, cell-based. The essentials: as §1
The next assay concerns Ca9-22. The assay can be described thus: Cytotoxicity against human sCa9-22 cells by MTT assay. The assay is classed as functional, cell-based. The essentials: as §1
In another assay the test system is A549. The experiment in a line: Cytotoxicity against human A549 cells by MTT assay. It is filed as functional, cell-based. The method, boiled down: as §1
The subject of the next assay is B16. The assay can be described thus: Cytotoxicity against mouse B16 cells. The assay is classed as functional, cell-based.
Assay [3] relates to HL-60. The assay can be described thus: Cell cycle arrest in human HL60 cells assessed as accumulation at G0/G1 cells at 5 ug/ml after 24 hrs. It is filed as functional. The essentials: (§2)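 Treated and control HL60 cells harvested, washed in cold PBS, fixed in 70% ethanol and held at 4 °C. […] DNA content read by flow cytometry. Fractions in sub-G1, G0/G1, S and G2/M assigned by cell-cycle modelling software.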

The subject of assay [4] is HL-60. The assay can be described thus: Cell cycle arrest in human HL60 cells assessed as accumulation at G0/G1 cells at 1.250 ug/ml after 24 hrs. The assay is classed as functional. The method, boiled down:
as §2

For assay [5], the system named is HL-60. The experiment in a line: Cell cycle arrest in human HL60 cells assessed as accumulation at G2 cells at 1.250 ug/ml after 24 hrs. It is filed as functional. The method, boiled down: as §2
For assay [6], the system named is HL-60. The assay can be described thus: Cell cycle arrest in human HL60 cells assessed as accumulation at S cells at 2.5 ug/ml after 24 hrs. The assay is classed as functional. The method, boiled down: as §2
Assay [7] has as its system HL-60. The assay can be described thus: Induction of apoptosis in human HL60 cells assessed as effect on Bcl2 protein level by Western blotting. It is filed as functional, cell-based. The essentials:
(§3)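 Lysate cleared at 20000g, 30 min, 4 °C and protein measured by BCA. 50 µg resolved on 12% SDS-PAGE, blotted to PVDF and probed for PARP, Bax and Bcl-2, with β-tubulin as loading control.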

The test system of assay [8] is HL-60. The assay can be described thus: Induction of apoptosis in human HL60 cells assessed as PARP cleavage by Western blotting. The assay is classed as functional, cell-based. The method, boiled down:
as §3

Assay [9] deals with HL-60. The experiment in a line: Induction of apoptosis in human HL60 cells assessed as increase in Bax protein level by Western blotting. The assay is classed as functional, cell-based. The method, boiled down:
as §3
In general terms: A western blot detects proteins with antibodies after separation by electrophoresis.

Assay [10] relates to HL-60. The experiment in a line: Cell cycle arrest in human HL60 cells assessed as accumulation at G2 cells at 0.625 ug/ml after 24 hrs by flow cytometry. The assay is classed as functional. The essentials:
as §2
On the technique in general: In flow cytometry, cells or beads pass a laser one at a time.

The test system of assay [11] is HL-60. The experiment in a line: Cell cycle arrest in human HL60 cells assessed as accumulation at S cells at 1.250 ug/ml after 24 hrs. The assay is classed as functional. The essentials: as §2
The test system of assay [12] is HL-60. The assay can be described thus: Cell cycle arrest in human HL60 cells assessed as accumulation at subG1 cells at 0.625 ug/ml after 24 hrs by flow cytometry. It is filed as functional. The method, boiled down: as §2
Assay [13] relates to HL-60. The experiment in a line: Cell cycle arrest in human HL60 cells assessed as accumulation at G2 cells at 5 ug/ml after 24 hrs. It is filed as functional. The essentials: as §2
The subject of assay [14] is HL-60. The experiment in a line: Cell cycle arrest in human HL60 cells assessed as accumulation at subG1 cells at 1.250 ug/ml after 24 hrs. The assay is classed as functional. The essentials:
as §2

The subject of assay [15] is HL-60. The assay can be described thus: Cell cycle arrest in human HL60 cells assessed as accumulation at S cells at 0.625 ug/ml after 24 hrs by flow cytometry. It is filed as functional. The essentials: as §2
Assay [16] concerns HL-60. The assay can be described thus: Cell cycle arrest in human HL60 cells assessed as accumulation at G0/G1 cells at 0.625 ug/ml after 24 hrs by flow cytometry. The assay is classed as functional. The method, boiled down:
as §2

In assay [17] the test system is HL-60. The assay can be described thus: Cell cycle arrest in human HL60 cells assessed as accumulation at subG1 cells at 5 ug/ml after 24 hrs. The assay is classed as functional. The essentials:
as §2

In assay [18] the test system is HL-60. The experiment in a line: Cell cycle arrest in human HL60 cells assessed as accumulation at G2 cells at 2.5 ug/ml after 24 hrs. The assay is classed as functional. The method, boiled down: as §2
Assay [19] deals with HL-60. The experiment in a line: Cell cycle arrest in human HL60 cells assessed as accumulation at subG1 cells at 2.5 ug/ml after 24 hrs. The assay is classed as functional. The method, boiled down: as §2
The test system of assay [20] is HL-60. The assay can be described thus: Cell cycle arrest in human HL60 cells assessed as accumulation at S cells at 5 ug/ml after 24 hrs. The assay is classed as functional. The essentials:
as §2

Assay [21] has as its system HL-60. The assay can be described thus: Cell cycle arrest in human HL60 cells assessed as accumulation at G0/G1 cells at 2.5 ug/ml after 24 hrs. It is filed as functional. The essentials:
as §2

Values after ≈ are worked out from the molar mass of the structure shown. Active and inactive are the calls of the source. The rule behind the calls is not given here. A value given as a limit tells only on which side of the number the result lay.

With `COc1cccc2c1C(=O)c1c(O)c3c(c(O)c1C2=O)C[C@@](O)(C(=O)CO)C[C@@H]3O[C@H]1C[C@H](N)[C@H](O)[C@H](C)O1` [DOXORUBICIN], the IC50 with MDA-MB-231 stood at 0.15 µg/mL (≈ 0.276 µM); in the assay on MCF7, 0.32 µg/mL (≈ 0.589 µM); in the assay on HepG2 it was 0.17 µg/mL (≈ 0.313 µM); in [1], 0.27 µg/mL (≈ 0.497 µM); in the assay with HL-60 [2], 0.003 µg/mL (≈ 0.00552 µM); in the assay on Ca9-22, 0.09 µg/mL (≈ 0.166 µM).
Take `C=C(C)[C@@H]1CC[C@]2(C(=O)O)CC[C@]3(C)[C@H](CC[C@@H]4[C@@]5(C)CC[C@H](O)C(C)(C)[C@@H]5CC[C@]43C)[C@@H]12` [BETULINIC ACID]: the IC50 stood at 3.5 µg/mL (≈ 7.66 µM) in the assay on MDA-MB-231; 4 µg/mL (≈ 8.76 µM) with MCF7; 3.1 µg/mL (≈ 6.79 µM) in the assay with HepG2; 1.7 µg/mL (≈ 3.72 µM) in assay [1]; 2.8 µg/mL (≈ 6.13 µM) in the assay with A549; 5 µg/mL (≈ 10.9 µM) in the assay on B16. Further, the IC50 was 2 µg/mL (≈ 4.38 µM) with HL-60 [2] and greater than 20 µg/mL with Ca9-22.
Regarding `C=C(C)[C@@H]1CC[C@]2(CO)CC[C@]3(C)[C@H](CC[C@@H]4[C@@]5(C)CC[C@@H](O)C(C)(C)[C@@H]5CC[C@]43C)[C@@H]12` [3-EPI-BETULIN], the IC50 in the assay with MDA-MB-231 was greater than 20 µg/mL; in the assay on MCF7, 16 µg/mL (≈ 36.1 µM); in the assay on HepG2, 6.7 µg/mL (≈ 15.1 µM); in [1], 9.3 µg/mL (≈ 21 µM); with A549 it was 15.7 µg/mL (≈ 35.5 µM); in the assay with HL-60 [2], 1.7 µg/mL (≈ 3.84 µM). Besides, the half-maximal inhibitory concentration (IC50) with Ca9-22 is greater than 20 µg/mL.
Take `C=C(CO)[C@@H]1CC[C@]2(C)CC[C@]3(C)[C@H](CC[C@@H]4[C@@]5(C)CCC(=O)C(C)(C)[C@@H]5CC[C@]43C)[C@@H]12`: the IC50 in the assay on B16 came out at 9.2 µg/mL (≈ 20.9 µM).
`C=C(C)[C@@H]1CC[C@]2(C(=O)O)CC[C@]3(C)[C@H](CC[C@@H]4[C@@]5(C)CC[C@@H](O)C(C)(C)[C@@H]5CC[C@]43C)[C@@H]12` [EPIBETULINIC ACID]: the IC50 is 9.2 µg/mL (≈ 20.1 µM) with MDA-MB-231; 9.7 µg/mL (≈ 21.2 µM) in the assay with MCF7; 9.3 µg/mL (≈ 20.4 µM) in the assay with HepG2; 8.1 µg/mL (≈ 17.7 µM) in assay [1]; 9.7 µg/mL (≈ 21.2 µM) in the assay with A549; 2.3 µg/mL (≈ 5.04 µM) in the assay on HL-60 [2].
Consider `C=C(C=O)[C@@H]1CC[C@]2(CO)CC[C@]3(C)[C@H](CC[C@@H]4[C@@]5(C)CCC(=O)C(C)(C)[C@@H]5CC[C@]43C)[C@@H]12`, for which the IC50 in the assay on MDA-MB-231 was 7.9 µg/mL (≈ 17.4 µM); in the assay with MCF7, 2.9 µg/mL (≈ 6.38 µM); in the assay on HepG2, 12.6 µg/mL (≈ 27.7 µM); in assay [1], 4.7 µg/mL (≈ 10.3 µM); in the assay with A549, 16.4 µg/mL (≈ 36.1 µM); in the assay on HL-60 [2] it was 1.6 µg/mL (≈ 3.52 µM). The same compound registered an IC50 in the assay on Ca9-22 of 1.4 µg/mL (≈ 3.08 µM). Moreover, the Activity in the assay on HL-60 [3] is recorded as 14.6%; in the assay with HL-60 [4] it was 55.5%; in the assay with HL-60 [5] it was 11.2%; in the assay with HL-60 [6], 22.3%; with HL-60 [10], 13.9%; with HL-60 [11] it was 30.5%. The Activity was determined as 1.6% in the assay with HL-60 [12]; 7.8% with HL-60 [13]; 2.8% in the assay with HL-60 [14]; 30.3% with HL-60 [15]; 54.2% in the assay with HL-60 [16]; 57.8% with HL-60 [17]. Besides, the Activity in the assay on HL-60 [18] was found to be 11.5%; with HL-60 [19] it was 10.2%; with HL-60 [20], 19.8%; in the assay on HL-60 [21] it was 56%. In the assay on HL-60 [7], the result was inactive. Besides, the result in the assay with HL-60 [8] and in the assay on HL-60 [9] was Active.
